Measured values taken from ChEMBL document CHEMBL1949554, “Peptidomimetics containing a vinyl ketone warhead as falcipain-2 inhibitors” (Eur J Med Chem, 2011).
Activity calls are given as the source filed them. The calls are words filed in the database; no cut-off is given here.

Legend:
[1] = Inhibition of Plasmodium falciparum Falcipain 2 using Cbz-Phe-Arg-AMC as substrate after 15 mins by spectrofluorometer analysis
In short: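 Continuous progress-curve assay in 50 mM sodium acetate pH 5.5 with 10 mM DTT, Cbz-Phe-Arg-AMC as substrate, inhibitors from DMSO stocks. AMC release read (ex 365, em 460 nm) for 15 min at room temperature. kobs from the fit F = A(1−exp(−kobs·t)) + B. Hyperbolic kobs vs [I] gave kinac and KI; linear plots gave k2nd = kobs/[I]. At least two independent runs, each in duplicate.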

Procathepsin L [2] = biological target: T1, Procathepsin L (Homo sapiens, UniProt P07711); experiment: Inhibition of human cathepsin L using Cbz-Phe-Arg-AMC as substrate by spectrofluorometer analysis
Target sequence in this assay (P07711 whole entry): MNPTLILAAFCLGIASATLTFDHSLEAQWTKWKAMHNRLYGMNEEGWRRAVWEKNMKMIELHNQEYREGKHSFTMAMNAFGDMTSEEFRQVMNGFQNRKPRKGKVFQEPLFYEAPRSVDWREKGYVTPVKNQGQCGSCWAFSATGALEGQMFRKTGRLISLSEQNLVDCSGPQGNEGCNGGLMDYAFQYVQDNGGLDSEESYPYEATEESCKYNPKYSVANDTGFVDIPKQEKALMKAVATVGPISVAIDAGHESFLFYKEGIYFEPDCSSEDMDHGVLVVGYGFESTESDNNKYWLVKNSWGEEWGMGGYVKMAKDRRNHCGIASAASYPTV

Cathepsin B = Cathepsin B (Homo sapiens, UniProt P07858); experiment: Inhibition of human cathepsin-B using Cbz-Phe-Arg-AMC as substrate by spectrofluorometer analysis
Procathepsin L [3] = biological target: T1, Procathepsin L; conditions: 5 to 50 uM
Target sequence in this assay (P07711 114-333 limits assumed): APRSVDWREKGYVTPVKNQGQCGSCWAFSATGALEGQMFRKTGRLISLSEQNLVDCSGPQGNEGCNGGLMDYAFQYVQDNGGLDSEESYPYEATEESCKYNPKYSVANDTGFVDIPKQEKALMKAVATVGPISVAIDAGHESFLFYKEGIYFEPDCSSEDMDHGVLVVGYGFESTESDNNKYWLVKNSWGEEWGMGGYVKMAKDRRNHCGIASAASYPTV

Plasmodium falciparum [4] = experiment: Antiplasmodial activity against Plasmodium falciparum FCBR; assay type: functional, organism-based; conditions: FCBR/Columbia
Plasmodium falciparum [5] = experiment: Inhibition of Plasmodium falciparum Falcipain 2 using Cbz-Phe-Arg-AMC as substrate at 100 uM after 15 mins by spectrofluorometer analysis
In short: (§1)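 Single-concentration screen at 100 and 30 inhibitor concentration, with an equal amount of DMSO as negative control and E-64 as positive control. AMC release from Cbz-Phe-Arg-AMC was followed fluorimetrically (ex 365, em 460 nm) as continuous increase in fluorescence. Percent inhibition is relative to DMSO. At least two independent measurements, each in duplicate.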

Plasmodium falciparum [6] = experiment: Inhibition of Plasmodium falciparum Falcipain 2 using Cbz-Phe-Arg-AMC as substrate at 30 uM after 15 mins by spectrofluorometer analysis; in short: as §1

Compound	Ki (Procathepsin L [2]; read-out: Ki) [µM]	Ki (Cathepsin B) [µM]	further results
CC(=O)/C=C/CNC(=O)CN1C(=O)[C@@H](CNCC(C)C)N=C(c2ccccc2)c2ccccc21	> 140	> 100	Ki [1]: > 100 µM
CC(=O)/C=C/CNC(=O)CN1C(=O)[C@@H](COC(=O)Nc2ccc(Cl)cc2C(F)(F)F)N=C(c2ccccc2)c2ccccc21	–	–	Ki (Procathepsin L [2]; read-out: Ki(app)): 8.6 µM; inhibition (Procathepsin L [3]): tde
CC(=O)/C=C/CNC(=O)CN1C(=O)[C@@H](CN2CCOCC2)N=C(c2ccccc2)c2ccccc21	–	> 100	–
CC(=O)/C=C/CNC(=O)CN1C(=O)[C@@H](COC(=O)Nc2ccc(Cl)cc2C(F)(F)F)N=C(C)c2ccccc21	82	–	IC50 (Plasmodium falciparum [4]): > 100 µM
CC(=O)/C=C/CNC(=O)CN1C(=O)[C@@H](CN2CCCCC2)N=C(c2ccccc2)c2ccccc21	> 100	> 100	inhibition (Plasmodium falciparum [5]): 80%; inhibition (Plasmodium falciparum [6]): inactive
